Experimental data as given in ChEMBL document CHEMBL2434966, “Novel N-4-piperazinyl-ciprofloxacin-chalcone hybrids: synthesis, physicochemical properties, anticancer and topoisomerase I and II inhibitory activity” (Eur J Med Chem, 2013).

How the values were obtained:
Format in all cases: functional
[1] = system: IGROV-1; assay: Growth inhibition of human IGROV1 cells assessed as cell growth at 10^-5 M after 48 hrs by sulforhodamine B assay; conditions: IGROV-1, 48 h, read-out: Activity
Summary of the method: (§1)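 NCI 60-cell-line primary screen. Single concentration of 10^-5 M, 48 h incubation. End point by sulforhodamine B protein staining read spectrophotometrically. Reported as percent growth of treated cells relative to untreated control cells.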

[2] = Growth inhibition of human HCC2998 cells after 48 hrs by sulforhodamine B assay; conditions: HCC 2998, 48 h; for CC50: read-out: LC50 (the source's name)
Summary of the method: (§2)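 NCI 60-panel five-dose test at 10-fold dilutions, 10^-4 to 10^-8 M, with 48 h continuous exposure and SRB protein read-out. Percent growth derived from time-zero, untreated-control and treated absorbances. GI50 is the concentration where [(Ti-Tz)/(C-Tz)]×100 = 50. TGI is taken at Ti = Tz. LC50 is taken at [(Ti-Tz)/Tz]×100 = -50.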

[3] = system: DU-145; assay: Growth inhibition of human DU145 cells after 48 hrs by sulforhodamine B assay; conditions: DU-145, 48 h; summary of the method: as §2
[4] = system: OVCAR-8; assay: Growth inhibition of human OVCAR8 cells after 48 hrs by sulforhodamine B assay; conditions: OVCAR-8, 48 h; for CC50: read-out: LC50 (the source's name)
Summary of the method: (§3)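 NCI five-dose screen on the full 60-cell-line panel. Cells were given 10-fold dilutions from 10^-4 to 10^-8 M with continuous 48 h exposure, and growth was read by SRB staining. Percent growth was taken from time-zero, control and treated absorbances. GI50, TGI and LC50 were then derived, the GI50 being the concentration that gives a 50% lower net protein increase than control.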

[5] = system: K562; assay: Growth inhibition of human K562 cells assessed as cell growth at 10^-5 M after 48 hrs by sulforhodamine B assay; conditions: K562, 48 h, read-out: Activity; summary of the method: as §1
[6] = system: NCI-H226; assay: Growth inhibition of human NCI-H226 cells assessed as cell growth at 10^-5 M after 48 hrs by sulforhodamine B assay; conditions: NCI-H226, 48 h, read-out: Activity
Summary of the method: (§4)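 NCI 60-cell-line primary one-dose screen. Cells were exposed to a single 10^-5 M concentration for 48 h. The end point was sulforhodamine B protein staining, read spectrophotometrically. Results are reported as percent growth of treated cells relative to untreated control cells.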

[7] = system: UO-31; assay: Growth inhibition of human UO31 cells after 48 hrs by sulforhodamine B assay; conditions: UO-31, 48 h
Summary of the method: (§5)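 NCI 60-cell panel, five concentrations (10-fold dilutions, 0.01–100 µM), 48 h continuous exposure; SRB protein stain read spectrophotometrically. Percent growth from time-zero, untreated-control and treated absorbances. GI50 is the concentration giving 50% lower net protein increase than control. Values beyond the tested range are reported as more or less than the highest or lowest concentration.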

[8] = system: U-251; assay: Growth inhibition of human U251 cells after 48 hrs by sulforhodamine B assay; conditions: U-251, 48 h; summary of the method: as §5
[9] = system: NCI-H522; assay: Growth inhibition of human NCI-H522 cells after 48 hrs by sulforhodamine B assay; conditions: NCI-H522, 48 h; for CC50: read-out: LC50 (the source's name); summary of the method: as §3
[10] = system: CAKI-1; assay: Growth inhibition of human CAKI-1 cells assessed as cell growth at 10^-5 M after 48 hrs by sulforhodamine B assay; conditions: CAKI-1, 48 h, read-out: Activity; summary of the method: as §1
[11] = system: LOX IMVI; assay: Growth inhibition of human LOXIMVI cells assessed as cell growth at 10^-5 M after 48 hrs by sulforhodamine B assay; conditions: read-out: Activity; summary of the method: as §1
[12] = system: MDA-MB-468; assay: Growth inhibition of human MDA-MB-468 cells assessed as cell growth at 10^-5 M after 48 hrs by sulforhodamine B assay; conditions: MDA-MB-468, 48 h, read-out: Activity; summary of the method: as §4
[13] = system: UACC-62; assay: Growth inhibition of human UACC62 cells assessed as cell growth at 10^-5 M after 48 hrs by sulforhodamine B assay; conditions: UACC-62, 48 h, read-out: Activity
Summary of the method: (§6)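 NCI primary one-dose screen: single concentration of 10^-5 M added to culture, 48 h incubation, SRB protein-dye endpoint. Percent growth of treated cells measured spectrophotometrically against untreated controls.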

[14] = system: OVCAR-3; assay: Growth inhibition of human OVCAR3 cells after 48 hrs by sulforhodamine B assay; conditions: OVCAR-3, 48 h; for CC50: read-out: LC50 (the source's name); summary of the method: as §3
[15] = system: SK-MEL-28; assay: Growth inhibition of human SK-MEL-28 cells assessed as cell growth at 10^-5 M after 48 hrs by sulforhodamine B assay; conditions: SK-MEL-28, 48 h, read-out: Activity; summary of the method: as §4
[16] = system: TK-10; assay: Growth inhibition of human TK10 cells after 48 hrs by sulforhodamine B assay; conditions: TK-10, 48 h; for CC50: read-out: LC50 (the source's name); summary of the method: as §5
[17] = system: UO-31; assay: Growth inhibition of human UO31 cells assessed as cell growth at 10^-5 M after 48 hrs by sulforhodamine B assay; conditions: UO-31, 48 h, read-out: Activity; summary of the method: as §6
[18] = system: 786-0; assay: Growth inhibition of human 786-0 cells after 48 hrs by sulforhodamine B assay; conditions: 786-0, 48 h; summary of the method: as §2
[19] = system: KM12; assay: Growth inhibition of human KM12 cells assessed as cell growth at 10^-5 M after 48 hrs by sulforhodamine B assay; conditions: KM12, 48 h, read-out: Activity; summary of the method: as §1
[20] = system: MOLT-4; assay: Growth inhibition of human MOLT4 cells assessed as cell growth at 10^-5 M after 48 hrs by sulforhodamine B assay; conditions: MOLT-4, 48 h, read-out: Activity; summary of the method: as §4
[21] = system: A549; assay: Growth inhibition of human A549/ATCC cells after 48 hrs by sulforhodamine B assay; conditions: A549, 48 h; summary of the method: as §2
[22] = system: COLO 205; assay: Growth inhibition of human COLO205 cells assessed as cell growth at 10^-5 M after 48 hrs by sulforhodamine B assay; conditions: COLO 205, 48 h, read-out: Activity; summary of the method: as §1
[23] = system: NCI-H522; assay: Growth inhibition of human NCI-H522 cells assessed as cell growth at 10^-5 M after 48 hrs by sulforhodamine B assay; conditions: NCI-H522, 48 h, read-out: Activity; summary of the method: as §4
[24] = system: M14; assay: Growth inhibition of human M14 cells assessed as cell growth at 10^-5 M after 48 hrs by sulforhodamine B assay; conditions: M14, 48 h, read-out: Activity; summary of the method: as §1
[25] = system: CCRF-CEM; assay: Growth inhibition of human CCRF-CEM cells after 48 hrs by sulforhodamine B assay; summary of the method: as §2
[26] = system: KM12; assay: Growth inhibition of human KM12 cells after 48 hrs by sulforhodamine B assay; conditions: KM12, 48 h; for CC50: read-out: LC50 (the source's name); summary of the method: as §2

COc1cc(/C=C/C(=O)c2ccc(NC(=O)CN3CCN(c4cc5c(cc4F)c(=O)c(C(=O)O)cn5C4CC4)CC3)cc2)cc(OC)c1OC
growth at 10 µM [1]: -1.19% | GI50 [2]: 2.76 µM | TGI [2]: 11.4 µM | CC50 [2]: > 100 µM | GI50 [3]: 0.67 µM | LC50 (concentration killing 50% of starting cells) [3]: > 100 µM | TGI [3]: > 100 µM | GI50 [4]: 0.34 µM | TGI [4]: 26.7 µM | CC50 [4]: > 100 µM | growth at 10 µM [5]: 1.66% | growth at 10 µM [6]: -9.81% | GI50 [7]: 1.17 µM | LC50 (concentration killing 50% of cells) [7]: > 100 µM | TGI [7]: 6.8 µM | GI50 [8]: 0.33 µM | LC50 (concentration killing 50% of cells) [8]: 12.9 µM | TGI [8]: 1.29 µM | GI50 [9]: 0.66 µM | TGI [9]: 3.19 µM | CC50 [9]: 17.9 µM | growth at 10 µM [10]: 57.2% | growth at 10 µM [11]: -54.7% | growth at 10 µM [12]: -1.82% | growth at 10 µM [13]: -23.5% | GI50 [14]: 0.29 µM | TGI [14]: 0.92 µM | CC50 [14]: 9.04 µM | growth at 10 µM [15]: 34% | GI50 [16]: 1.29 µM | TGI [16]: 16.5 µM | CC50 [16]: > 100 µM | growth at 10 µM [17]: 2.96% | GI50 [18]: 0.6 µM | LC50 [18]: 7.7 µM | TGI [18]: 2.38 µM | growth at 10 µM [19]: -65.1% | growth at 10 µM [20]: -1.1% | GI50 [21]: 0.37 µM | LC50 (concentration giving 50% net cell kill) [21]: > 100 µM | TGI [21]: 2.14 µM | growth at 10 µM [22]: -12.8% | growth at 10 µM [23]: -71.5% | growth at 10 µM [24]: -14.1% | GI50 [25]: 0.32 µM | LC50 (concentration giving 50% net cell kill) [25]: > 100 µM | GI50 [26]: 0.53 µM | TGI [26]: 3.17 µM | CC50 [26]: > 100 µM

O=C(CN1CCN(c2cc3c(cc2F)c(=O)c(C(=O)O)cn3C2CC2)CC1)Nc1ccc(C(=O)/C=C/c2ccccc2)cc1
growth at 10 µM [1]: 42.9% | GI50 [2]: 39.6 µM | TGI [2]: > 100 µM | CC50 [2]: > 100 µM | GI50 [3]: 3.74 µM | LC50 (concentration killing 50% of starting cells) [3]: > 100 µM | TGI [3]: > 100 µM | GI50 [4]: 3.07 µM | TGI [4]: > 100 µM | CC50 [4]: > 100 µM | growth at 10 µM [5]: 14.2% | growth at 10 µM [6]: 57.4% | GI50 [7]: 2.78 µM | LC50 (concentration killing 50% of cells) [7]: > 100 µM | TGI [7]: 45.4 µM | GI50 [8]: 2.92 µM | LC50 (concentration killing 50% of cells) [8]: > 100 µM | TGI [8]: > 100 µM | GI50 [9]: 1.7 µM | TGI [9]: 7.78 µM | CC50 [9]: > 100 µM | growth at 10 µM [10]: 73.1% | growth at 10 µM [11]: 5.67% | growth at 10 µM [12]: 33.8% | growth at 10 µM [13]: 35.5% | GI50 [14]: 3.64 µM | TGI [14]: > 100 µM | CC50 [14]: > 100 µM | growth at 10 µM [15]: 85.7% | GI50 [16]: 4.19 µM | TGI [16]: > 100 µM | CC50 [16]: > 100 µM | growth at 10 µM [17]: 45% | GI50 [18]: 4.5 µM | LC50 [18]: > 100 µM | TGI [18]: > 100 µM | growth at 10 µM [19]: 25.3% | growth at 10 µM [20]: 19% | GI50 [21]: 2.41 µM | LC50 (concentration giving 50% net cell kill) [21]: > 100 µM | growth at 10 µM [22]: 108% | growth at 10 µM [23]: 10.6% | growth at 10 µM [24]: 31.9% | GI50 [25]: 4.09 µM | LC50 (concentration giving 50% net cell kill) [25]: > 100 µM | TGI [25]: > 100 µM | GI50 [26]: 4.11 µM | TGI [26]: > 100 µM | CC50 [26]: > 100 µM
